Source: PubChem (several laboratories)
An excerpt weighted towards active compounds, which were near 4.4% of everything screened.
bovine MsrA act – bovine MsrA enzyme activators, primary screen, biochemical, absorbance, HTS; Methionine sulfoxide reductase A (Bos taurus); purified bovine MsrA, absorbance read-out; activation, % at 10.6 µM; 360,000 compounds, 0.3% hits; in the data active means activation above about 7.5%
m5-HT2A agonist – mouse Htr2a agonists via beta-arrestin recruitment, primary screen, cell-based, luminescence; 360,000 compounds, 0.66% hits; activation, % at 7.6 µM; CHO-K1 mHTR2A beta-arrestin complementation; percent of 30 µM serotonin response; 5-hydroxytryptamine receptor 2A (Mus musculus), P35363; AID 624169, 2012;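 active means activation above a run cutoff, the mean activation of all tested compounds plus 3 SD, cut at about 14% in these data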
Target sequence (P35363 whole entry, looked up): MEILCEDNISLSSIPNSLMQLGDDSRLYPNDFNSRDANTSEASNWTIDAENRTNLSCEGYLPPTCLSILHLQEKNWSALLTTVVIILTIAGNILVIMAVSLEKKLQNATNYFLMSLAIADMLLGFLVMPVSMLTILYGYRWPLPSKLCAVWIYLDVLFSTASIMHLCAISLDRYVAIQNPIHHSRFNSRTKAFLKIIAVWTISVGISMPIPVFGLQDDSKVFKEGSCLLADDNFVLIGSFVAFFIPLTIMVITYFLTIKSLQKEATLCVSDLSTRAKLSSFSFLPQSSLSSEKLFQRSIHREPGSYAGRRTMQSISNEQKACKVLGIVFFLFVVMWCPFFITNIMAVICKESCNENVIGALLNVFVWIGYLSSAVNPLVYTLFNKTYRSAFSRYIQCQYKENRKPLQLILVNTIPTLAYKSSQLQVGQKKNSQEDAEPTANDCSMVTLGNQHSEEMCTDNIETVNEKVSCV
AI-2 QS modul – Vibrio harveyi AI-2 quorum sensing modulators, primary screen, JMH597 strain, luminescence/OD600 ratio. Vibrio harveyi JMH597 AI-2 luminescence/OD600 ratio, 9 h; stronger effect = lower value; strain lacks LuxN and CqsS sensors; 0 = neutral-control median. activity change, % at 7.5 µM. 300,000 compounds, 0.4% hits; in the data active means activity change below about -75%, passing the limit was not always enough;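 further: luminescence divided by OD600 gain over 9 h not by final OD600 alone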
MsrA inh – bovine MsrA enzyme inhibitors, primary screen, biochemical, absorbance, HTS; 360,000 compounds, 0.75% hits; AID 651718, 2012; purified bovine MsrA, absorbance read-out; inhibition, % at 15.5 µM; in the data active means inhibition above about 4.5%
Tb MetRS inh – T. brucei MetRS inhibitors, primary screen, biochemical, luminescence | methionyl-tRNA synthetase (Trypanosoma brucei brucei) | purified T. brucei MetRS, ATP depletion, Kinase-Glo luminescence | inhibition, % at 11.9 µM | 360,000 compounds, 0.4% hits | AID 624268, 2012;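 active means inhibition above a per-plate cutoff of the control wells' mean inhibition plus 3 SD, cut at about 5.5% in these data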
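Dosing: 11.9 µM compound single dose, 0.9% DMSO; Assay system: purified T. brucei MetRS enzyme; Measured by: Kinase-Glo luciferase luminescence reporting remaining unconsumed ATP; Schedule: 15 min plus 2 h at 25 °C.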
AHR act – AHR activators, primary screen, cell-based, luminescence, luciferase reporter, human | AHR-responsive luciferase reporter cells | Aryl hydrocarbon receptor (Homo sapiens), P35869 | activation, % at 5 µM | 320,000 compounds, 2.5% hits; in the data active means activation above about 47%
MsrA activ conf – bovine MsrA activators, retest, confirmation, biochemical, absorbance, HTS; shares compounds with bovine MsrA act; 1,000 compounds, 12% hits; purified bovine MsrA, absorbance read-out; activation, % at 10.6 µM; AID 602270, 2012; in the data active means activation above about 4%;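 further: enzyme coupled to thioredoxin and thioredoxin reductase with NADPH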
Each line names hits and unclear results; the compound was inactive in the other large screens (follow-up assays come after a bar, where shown).

Cc1ccccc1-n1sc2cc(F)ccc2c1=O	bovine MsrA act 15 (no result: AI-2 QS modul) | MsrA activ conf 9.7
Cn1c(-c2sccc2OCc2ccc(Cl)cc2Cl)n[nH]c1=S	bovine MsrA act 16.7 | MsrA activ conf inactive
Cc1oc(CC(C)C)cc1C(=O)Nc1cccc2ccccc12	bovine MsrA act 7.8 | MsrA activ conf inactive
C#CCNC(=O)C[C@@H]1C[C@@]2(C(=O)OC)CCCCC=C2N(CCC2=CCCCC2)C1=O	none (no result: AI-2 QS modul, AHR act)
COc1ccc2cc(-c3ccccc3)ncc2c1	none
O=C(COc1ccccc1Cl)c1ccc2c(c1)CCCC2	bovine MsrA act 8.3 | MsrA activ conf inactive
COc1ccccc1OCc1ccc(C(=O)Nc2ccccc2)cc1	bovine MsrA act 12 (no result: AI-2 QS modul) | MsrA activ conf inactive
Cn1ccsc1=NC(=O)c1ccc([N+](=O)[O-])o1	bovine MsrA act 8.8, AI-2 QS modul -86 | MsrA activ conf inactive
CCCCN(CC)C(=O)c1cc2c(=O)n3cccc(C)c3nc2s1	bovine MsrA act 10 | MsrA activ conf inactive
O=c1c2cc(F)ccc2sn1-c1ccccc1	bovine MsrA act 15 (no result: AI-2 QS modul) | MsrA activ conf 9.8
CCOC(=O)c1cnc2c(OC)cccc2c1N1CCN(c2ccccc2OC)CC1	bovine MsrA act 8.5 | MsrA activ conf inactive
COc1ccccc1C(=O)NCCC(=O)NCCCSc1ccccc1	bovine MsrA act 9.8 | MsrA activ conf inactive
Cc1ccccc1CNC(=O)C(=O)NCCC1CCCCN1S(=O)(=O)c1ccccc1 (stereo not drawn)	none
COc1ccc(Br)cc1C(=O)Nc1ccc(N2CCN(S(C)(=O)=O)CC2)cc1	none
O=C(O)c1cc(S(=O)(=O)N2CCCCC2)ccc1Cl	none
Cc1ccc(Nc2n[nH]c(=S)s2)c(C)c1	bovine MsrA act 10.3 (no result: AI-2 QS modul, AHR act) | MsrA activ conf inactive
COc1ccc(C(C)(O)c2nc(-c3ccoc3)cs2)cc1 (stereo not drawn)	none (no result: AI-2 QS modul, AHR act)
CC(NC(=O)c1ccc(CS(=O)(=O)c2ccc(Cl)cc2)o1)c1ccc2c(c1)OCCO2 (stereo not drawn)	bovine MsrA act 8.6 | MsrA activ conf inactive
O=S1(=O)c2cc(Cl)ccc2N2CC[C@H](C2)N1Cc1ccc(Cl)c(Cl)c1	none (no result: bovine MsrA act, m5-HT2A agonist, AI-2 QS modul, Tb MetRS inh, AHR act)
C[C@@H]1CN([C@@H](C)CO)C(=O)CCCn2cc(nn2)CO[C@H]1CN(C)C(=O)Nc1ccc2c(c1)OCCO2	none (no result: bovine MsrA act, m5-HT2A agonist, AI-2 QS modul, Tb MetRS inh, AHR act)
O=C(Nc1nc2ccccc2[nH]1)c1cc(F)cc(F)c1	none
COC(=O)c1ccc(/C=N/NC(=O)c2cccc(F)c2)cc1	none (no result: MsrA inh)
Cc1nn(C)c(C)c1CN(C)C(=O)C1(C)CC1(Br)Br (stereo not drawn)	bovine MsrA act 9.6 | MsrA activ conf inactive
COc1ccc(NC(=O)CSCC(=O)Nc2ccc(S(=O)(=O)N3CCCCC3)cc2)cc1	none
Cc1ccc(N(C(=O)c2csnn2)C(C(=O)NC2CCCC2)c2ccccn2)cc1 (stereo not drawn)	none
C=CCC(CC)C(=O)NC(=O)N1CCCc2ccccc21 (stereo not drawn)	bovine MsrA act 11.6 | MsrA activ conf inactive
COc1ccc(CCNS(=O)(=O)c2ccc(C3CNC(=O)C3)cc2)cc1OC (stereo not drawn)	bovine MsrA act 9.5 | MsrA activ conf inactive
Cc1ccc(C)c(OCCn2ccnc2)c1	none (no result: MsrA inh)
COC(=O)C(C(=O)OC)c1ccccc1NC(=O)OCc1ccccc1	none (no result: bovine MsrA act, AI-2 QS modul, AHR act)
C=CCN1[C@@H](CC(C)C)COc2cccc(NCCCN3CCOCC3)c2S1(=O)=O	none (no result: bovine MsrA act, m5-HT2A agonist, AI-2 QS modul, Tb MetRS inh, AHR act)
CN(C)S(=O)(=O)c1cccc(-n2sc3ccccc3c2=O)c1	bovine MsrA act 7.7 (no result: AI-2 QS modul) | MsrA activ conf 8.9
CCCCOC(=O)CCn1c(=S)oc2ccccc21	bovine MsrA act 20.7 | MsrA activ conf inactive
COc1cc(NC(=O)c2nccnc2N)cc(C(=O)Nc2cccc(C(F)(F)F)c2)c1	none
COc1ccc(-c2cnc(C(N)=O)c(=O)[nH]2)cc1	none (no result: AI-2 QS modul, AHR act)
O=C1N/C(=N/O)S/C1=C/c1cccc([N+](=O)[O-])c1	none
Cn1c(Oc2ccncc2)nc2cc(-c3ccsc3)sc2c1=O	bovine MsrA act 15 (no result: AI-2 QS modul, AHR act) | MsrA activ conf inactive
FC(F)(F)c1cc(Oc2ccccc2)nc(-c2ccccn2)n1	bovine MsrA act 9.7 | MsrA activ conf inactive
C=CCc1ccccc1OCC(O)CN1CCN(c2ccc(C)cc2)CC1 (stereo not drawn)	bovine MsrA act 9.3 | MsrA activ conf inactive
CC(C)c1ccc(Nc2n[nH]c(=S)s2)cc1	bovine MsrA act 8.6 (no result: AI-2 QS modul, AHR act) | MsrA activ conf inactive
COCCCNC(=S)Nc1cc2oc3ccccc3c2cc1OC	none (no result: AHR act)
C[C@H](O)[C@@H]1C(=O)N2CCc3c([nH]c4cccc(-c5ccccc5)c34)[C@@H]2C[C@@H]1N(C)C(=O)NC1CCCCC1	none (no result: bovine MsrA act, m5-HT2A agonist, AI-2 QS modul, Tb MetRS inh, AHR act)
CC1(C(=O)NS(=O)(=O)c2cccs2)CCN1C(=O)CC1CCCC1 (stereo not drawn)	none (no result: AI-2 QS modul, AHR act)
C[C@@H]1CN([C@@H](C)CO)C(=O)CCCn2cc(nn2)CO[C@H]1CN(C)C(=O)NC1CCCCC1	none (no result: bovine MsrA act, m5-HT2A agonist, AI-2 QS modul, Tb MetRS inh, AHR act)
COC(=O)C1=C(C)N(C)C(=NCc2ccc(OC)cc2)NC1c1ccc(F)cc1 (stereo not drawn)	none (no result: bovine MsrA act, m5-HT2A agonist, AI-2 QS modul, Tb MetRS inh, AHR act)
COc1cc(C(=O)Oc2cc(C)cc(C)c2)cc(OC)c1OC	bovine MsrA act 8.8 | MsrA activ conf inactive
Cn1c(/C=C/c2ccccc2[N+](=O)[O-])nc2ccccc2c1=O	none (no result: AHR act)
O=C(CSc1ccc(Cl)cc1)NN=C1CCCCCC1	bovine MsrA act 9.0 | MsrA activ conf inactive
C=CCN=C1NC(c2cccc(Cl)c2)C(C(=O)OC)=C(C)N1C (stereo not drawn)	none (no result: bovine MsrA act, m5-HT2A agonist, AI-2 QS modul, Tb MetRS inh, AHR act)
CCCN1CCN(C(=O)CS(=O)(=O)Cc2nc(-c3cccc(OC)c3)oc2C)CC1	bovine MsrA act 9.3 | MsrA activ conf inactive
CCOc1ccc(-n2ccnc2)nn1	bovine MsrA act 8.1 | MsrA activ conf inactive
C/C(=N\NC(=O)c1ccc(-c2ccccc2)cc1)c1ccco1	none
CN1CCN(C(=O)CN(c2cccc(Cl)c2)S(=O)(=O)c2ccccc2)CC1	bovine MsrA act 11 | MsrA activ conf inactive
CC(C(=O)N1CCCCC1)n1ncn2cccc2c1=O (stereo not drawn)	bovine MsrA act 20 | MsrA activ conf inactive
Nc1cc(Cl)cc2c1-c1ccc(Cl)cc1C2	none (no result: AI-2 QS modul, AHR act)
